# An excerpt weighted towards active compounds, which were near 1.4% of everything screened.
# Vif inh: blocks HIV Vif function | HEK293T cells, Vif self-association by quenched fluorescence, imaging, 24 h | actives 0.35% (n = 340,000) | inhibition, % at 7.49 µM; in the data active means inhibition above about 50%, passing the limit was not always enough
# T cell modulator: T cell immune modulation candidate. 2C CD8+ T cell-vesicle binding, flow cytometry; active compounds read low. response (vesicle binding), % at 7 µM. actives 0.068% (n = 330,000). AID 2052;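 active means response, share of CD8 T cells binding vesicles, and their 90th percentile fluorescence all below set limits, cut at about 80% in these data, passing the limit was not always enough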;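 further: values below 100% mean blocked vesicle binding to the CD8+ T cells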
#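 incubation = binding step 1.5 h, 37 °C, antibody labelling 20 min, ice | test system = 2C mouse CD8+ T cells | read-out basis = percent CD8+ FL2 mean versus row control | controls = Peptide-free naked vesicles (low) and QL9 vesicles with 0.7% DMSO vehicle (high) | detection = flow cytometry of vesicle-bound cells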
# Myeloid diff MLP: myeloid differentiation induction | AID 624256 | calls only at 10 µM | ER-HoxA9 myeloid progenitors, lysozyme-GFP differentiation, flow cytometry | actives 1% (n = 360,000);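 active means normalized GFP-positive differentiation at or above the plate's own cutoff, the solvent-only control mean plus 3 SD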;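 further: cells exposed to compound for four days before flow analysis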
# Casp6 inh: blocks human caspase-6 cleavage activity; purified caspase-6, Z-VEID-R110 cleavage fluorescence; inhibition, % at 12.5 µM; actives 0.53% (n = 350,000);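 active means mean inhibition across replicates at least about 35%, with every replicate also reaching that limit, limit read from the data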;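 further: 0% = median of neutral control wells and 100% = no fluorescence left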
# Target sequence (P55212 24-179 limits assumed): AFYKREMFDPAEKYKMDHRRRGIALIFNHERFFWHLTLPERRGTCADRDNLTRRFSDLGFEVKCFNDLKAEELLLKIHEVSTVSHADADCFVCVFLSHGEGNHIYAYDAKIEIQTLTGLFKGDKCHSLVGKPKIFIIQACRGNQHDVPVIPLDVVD
# Target sequence (P55212 194-293 limits assumed): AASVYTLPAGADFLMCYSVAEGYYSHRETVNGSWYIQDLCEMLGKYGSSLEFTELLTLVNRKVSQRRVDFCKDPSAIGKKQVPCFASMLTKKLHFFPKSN
# The depositor's hits bear a star; i = inactive; ? = inconclusive; / = no result given; + = active, no number.
SMILES,Vif inh,T cell modulator,Myeloid diff MLP,Casp6 inh
COCc1cc(=O)n2[nH]c(-c3ccco3)cc2n1,-3.6,361.8,i,-2.1
O=C(CCl)Nc1ccccc1Sc1ccc(Cl)cc1,0.2,559.7,i,/
CC(C)n1c(CNC(=O)c2ccccc2F)nnc1SCC(=O)NC1CCCCC1,53.5*,/,i,16.7
CCCNC(=O)N[C@@H]1CC[C@@H](CC(=O)NC2CCC2)O[C@@H]1CO,/,/,/,-0.1
CCOn1c(=O)c[n+]([O-])c2ccccc21,1.2,666.3,+,15.9
COCCOCC(=O)Nc1ccc(S(=O)(=O)Nc2cc(C)nc(C)n2)cc1,3.5,247.8,+,-0.2
Cc1noc(C)c1S(=O)(=O)N(C)C[C@H]1Oc2ccc(NC(=O)C3CCCCC3)cc2CC(=O)N([C@@H](C)CO)C[C@@H]1C,/,/,/,-0.8
C=C1c2cccc(O)c2C(O)=C2C(=O)[C@]3(O)C(O)=C(C(N)=O)C(=O)[C@@H](N(C)C)[C@@H]3[C@@H](O)[C@H]12,10.9,533.8,i,93.8*
Cc1ccc2c(c1)CCCN2CC(=O)Nc1cc(S(=O)(=O)N2CCCC2)ccc1Cl,-3.8,324.5,+,0.2
Cc1cc(=O)n(C)c2ccccc12,2.7,132.8,i,-1.3
C[C@@H]1CN([C@H](C)CO)S(=O)(=O)c2ccc(-c3cccc(F)c3)cc2O[C@H]1CN(C)S(=O)(=O)c1ccccc1,/,/,/,-1.4
COc1cc(/C=C(\C(=O)O)c2ccc(S(=O)(=O)N3CCCC3)s2)cc(OC)c1,-12.3,/,i,41.2*
O=C(c1ccccc1F)N1C[C@H]2[C@@H](c3ccccc31)[C@H](CO)N2C(=O)c1ccccc1,/,/,/,-0.9
CC(C)NC(=O)N[C@H]1CC[C@@H](CCNS(=O)(=O)c2ccc(F)cc2)O[C@H]1CO,/,/,/,-0.8
C[C@@H](NC(=O)[C@@H]1[C@@H](CO)[C@@H]2Cn3c(ccc(-c4ccccc4F)c3=O)[C@H]1N2C)c1ccccc1,/,/,/,2.2
CN(C)CC#Cc1ccc([C@@H]2[C@H](CO)N3CCCCN(CC4CC4)C[C@@H]23)cc1,/,/,/,0.1
CN1/C(=C/C(=O)COC(=O)CN2C(=O)C3CC=CCC3C2=O)C(C)(C)c2ccccc21 (configuration not stated),-3.9,/,i,1.8
COc1ccc(/C=N/NC(=O)c2ccc(CSc3nc(C)cc(C)n3)cc2)c(OC)c1OC,4.8,241.1,+,0.9
COCCNC(=O)c1cc2c(-c3ccccc3F)nn(C)c2s1,15.7,172.9,i,/
CO[C@@H]1CN(C)C(=O)c2cc(NC(=O)NC(C)C)ccc2OC[C@@H](C)N(Cc2ccccn2)C[C@@H]1C,/,/,/,-1.7
CN1CCN(C2=C(Cl)C(=O)c3ccccc3C2=O)CC1,-2.2,/,?,98.6*
CCC(=O)N1[C@H](C(=O)NC2CCC2)[C@@H](CO)[C@@H]2Cn3c(ccc(-c4ccc(F)cc4)c3=O)[C@@H]21,/,/,/,-2.3
O=C(O)CSc1c2c(nc3cc(C(=O)Nc4cccc(C(F)(F)F)c4)ccc13)CCC2,8.5,i,i,79.1*
O=C(C[C@H]1C=C[C@@H](NC(=O)Nc2ccc(C(F)(F)F)cc2)[C@@H](CO)O1)NCc1ccccn1,/,/,/,1.7
Cc1ccc(C(=O)Nc2nn(C)c3cccc(F)c23)cc1,50.1*,266.8,i,3.2
SMILES,Vif inh,T cell modulator,Myeloid diff MLP,Casp6 inh
CC(C)CC#Cc1ccc2c(c1)O[C@@H](CN(C)C(=O)Nc1ccccc1F)[C@H](C)CN([C@@H](C)CO)S2(=O)=O,/,/,/,2.5
Cc1ccc(S(=O)(=O)Nc2ccc3c(c2)C(=O)N([C@@H](C)CO)C[C@@H](C)[C@H](CN(C)Cc2ccncc2)OCCCC[C@@H](C)O3)cc1,/,/,/,-1.9
CN(C)CCNc1ncnc2c1sc1nc(-c3ccccc3)c3c(c12)CCCC3,0.7,244.5,+,-107.7
CCCNC(=O)C[C@@H]1CC[C@H]2[C@@H](COc3ccc(NS(=O)(=O)c4ccccc4C)cc3C(=O)N2C)O1,/,/,/,-1.9
O=C(N/N=C/c1cccc(OC(=O)c2ccccc2Cl)c1)c1cccnc1,7.6,0.0*,i,-1.7
COc1ccc(/C=C2\N=C(C)OC2=O)cc1OC,0.7,350.9,+,2.8
Cc1cc(NC(=O)CSc2nc(C)c(C)c(=O)[nH]2)no1,-3.3,238.3,i,1.7
CCCCN1Cc2c(nc3cc(-c4ccco4)[nH]n3c2=O)C1=O,1.5,732.5,i,44.2*
O=C(C1CCOCC1)N1C[C@H]2[C@@H](c3ccccc31)[C@@H](CO)N2C(=O)Cc1ccccc1,/,/,/,0.2
NC(c1csc(NC(=O)c2cccc(OC(F)(F)F)c2)n1)c1ccccc1Cl (configuration not stated),-3.3,/,+,-3.9
O=C(O)Cn1cc(/C=N/Nc2ccc([N+](=O)[O-])cn2)c2ccccc21,-10.7,150.3,i,8.7

# Assay outcomes: PubChem BioAssay, several laboratories
